# Measured values of several laboratories.
# Each line is one published result; the experiments were not run side by side.
# ALK: ALK tyrosine kinase receptor (ALK, Homo sapiens, UniProt Q9UM73)
# ALK L1196M: ALK tyrosine kinase receptor (ALK, Homo sapiens, UniProt Q9UM73, L1196M)
Structure (SMILES),target,test,setting,endpoint,value
Cc1ccc(NC(=O)c2ccnc(C(F)(F)F)c2)cc1-c1cc(OCCO)nc(N2CCOCC2)c1,ALK,binding,1 µM,remaining binding,89%
CNC(=O)c1ccccc1Nc1nc(Nc2ccc(CO)nc2)ncc1Cl,ALK,"enzyme activity, inhibitor, radiometric",1 µM,remaining activity,2.92%
C1=C/COCc2cc(ccc2OCCN2CCCC2)Nc2nccc(n2)-c2cccc(c2)COC/1,ALK,binding,0.1 µM,remaining binding,73%
CNC(=O)c1ccccc1Nc1nc(Nc2ccc(CO)cc2)ncc1Cl,ALK,"enzyme activity, inhibitor, radiometric",1 µM,remaining activity,1.07%
CO[C@@H]1[C@H](N(C)C(=O)c2ccccc2)C[C@H]2O[C@]1(C)n1c3ccccc3c3c4c(c5c6ccccc6n2c5c31)C(=O)NC4,ALK L1196M,"enzyme activity, inhibitor",1 µM,inhibition,42%
C[C@H]1CC[C@H](n2c3cnccc3c3cnc(Nc4ccc5c(n4)CCN(C(=O)CO)C5)nc32)CC1,ALK,binding,1 µM,remaining binding,84%
CCCCC(=O)Nc1ccc(-c2ccc3ncn(CCC)c(=O)c3c2)cn1,ALK L1196M,"binding, competition with immobilised ligand",0.5 µM,remaining binding,100%
C=CC(=O)N1CCC([C@@H]2CCNc3c(C(N)=O)c(-c4ccc(Oc5ccccc5)cc4)nn32)CC1,ALK,cell-free assay,1 µM,inhibition,5%
CS(=O)(=NC#N)c1ccccc1Nc1nc(Nc2ccnc(CO)c2)ncc1Cl (stereo not shown),ALK,"enzyme activity, inhibitor, radiometric",1 µM,remaining activity,36.7%
CN1CCN(C(=O)c2ccc(NC(=O)Nc3ccc(N(C)c4ccnc(Nc5ccc(CS(C)(=O)=O)cc5)n4)cc3)cc2)CC1,"ALK tyrosine kinase receptor (ALK, Homo sapiens, UniProt Q9UM73, C1156Y)",binding,1 µM,remaining binding,64%
CC#CC(=O)N1CCC[C@H]1c1nc(-c2ccc(C(=O)Nc3ccccn3)cc2)c2c(N)nccn12,ALK L1196M,"enzyme activity, inhibitor",1 µM,inhibition,11%
CS(=O)(=O)c1ccccc1Nc1nc(Nc2ccnc(CO)c2)ncc1Cl,ALK,"enzyme activity, inhibitor, radiometric",1 µM,remaining activity,10.2%
COc1ccc2[nH]c3c4[nH]c5ccc(OC)cc5c4c4c(c3c2c1)C(=O)NC4=O,ALK,binding,1 µM,remaining binding,55%
